Data published in ChEMBL document CHEMBL1155883, “5-Alkyl-6-benzyl-2-(2-oxo-2-phenylethylsulfanyl)pyrimidin-4(3H)-ones, a series of anti-HIV-1 agents of the dihydro-alkoxy-benzyl-oxopyrimidine family with peculiar structure-activity relationship profile” (J Med Chem, 2008).
pEC50: −log10 of the molar value.

Assays:
[1] = Cytotoxicity against human MT4 cells by MTT assay; assay type: cell-based
Procedure, shortened: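 Mock-infected MT-4 cells were exposed to a range of compound concentrations. Viability was read by MTT at day 5. CC50 is the concentration that kills 50% of uninfected cells. The top concentration was limited by compound precipitation in culture medium. Means ± SD from at least two or three experiments.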

[2] = Selectivity index, ratio of CC50 for human MT4 cells to EC50 for HIV1 NL4-3; assay type: toxicity, cell-based; conditions: read-out: Ratio CC50/EC50
Procedure, shortened: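 Computed as CC50/EC50. CC50 comes from MTT viability of mock-infected MT-4 cells and EC50 from MTT protection of NL4-3-infected MT-4 cells, both read at day 5.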

[3] = test system: Human immunodeficiency virus 1; test: Antiviral activity against HIV1 isolates with reverse transcriptase Y188L mutation in human MT4 cells assessed as inhibition of virus-induced cytopathogenicity by MTT assay; assay type: functional, organism-based; conditions: Human immunodeficiency virus 1, MT4
Procedure, shortened: (§1)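 MT-4 lymphoid cells infected with HIV-1 carrying RT K103N, Y181C or Y188L, in the presence of different drug concentrations. Viable cells counted at day 5 postinfection by MTT colorimetric assay. EC50 is the concentration that inhibits 50% of the HIV-induced cytopathic effect.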

[4] = test system: Human immunodeficiency virus 1; test: Antiviral activity against HIV1 NL4-3 in human MT4 cells assessed as inhibition of virus-induced cytopathogenicity by MTT assay; assay type: functional, organism-based; conditions: Human immunodeficiency virus 1, NL4-3, MT4
Procedure, shortened: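 MT-4 lymphoid cells infected with wild-type HIV-1 NL4-3 in the presence of a range of compound concentrations. Viable cells were counted by MTT colorimetric read-out at day 5 post-infection. EC50 is the concentration giving 50% protection from virus-induced cytopathic effect. Means ± SD from at least two or three experiments.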

[5] = test system: Human immunodeficiency virus 1; test: Resistance index, ratio of EC50 for drug-resistant HIV1 isolate with reverse transcriptase Y181C mutation to EC50 for wild type HIV1 NL4-3; assay type: functional
Procedure, shortened: (§2)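 Fold resistance is the EC50 against the K103N, Y181C or Y188L mutant strain divided by the EC50 against wt NL4-3. Each EC50 is from MT-4 cells infected in the presence of different drug concentrations, with viability read by MTT at day 5 postinfection.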

[6] = test system: Human immunodeficiency virus type 1 reverse transcriptase (Human immunodeficiency virus 1), Q72547 [Y181I]
[7] = test system: Human immunodeficiency virus 1; test: Resistance index, ratio of ID50 for reverse transcriptase K103N mutant to IC50 for wild-type HIV1 sreverse transcriptase
Procedure, shortened: (§3)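 Recombinant wt and K103N, L100I or Y181I HIV-1 RT (>95% pure), 2-4 nM. RNA-dependent DNA polymerase assay on 0.5 µg poly(rA)/oligo(dT) 10:1 (0.3 µM 3'-OH ends) with 10 µM [3H]-dTTP and 8% final DMSO. Aliquots taken every 2 min. Inhibitor range 0.2-5× ID50, fitted to a noncompetitive model. Fold resistance is mutant ID50 divided by wt ID50.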

[8] = test system: Human immunodeficiency virus 1; test: Resistance index, ratio of ID50 for reverse transcriptase L100I mutant to IC50 for wild-type HIV1 reverse transcriptase; procedure, shortened: as §3
[9] = test system: Human immunodeficiency virus 1; test: Antiviral activity against HIV1 isolates with reverse transcriptase Y181C mutation in human MT4 cells assessed as inhibition of virus-induced cytopathogenicity by MTT assay; assay type: functional, organism-based; conditions: Human immunodeficiency virus 1, MT4; procedure, shortened: as §1
[10] = target: Human immunodeficiency virus type 1 reverse transcriptase (Human immunodeficiency virus 1) (UniProt Q72547)
[11] = test system: Human immunodeficiency virus 1; test: Resistance index, ratio of EC50 for drug-resistant HIV1 isolate with reverse transcriptase Y188L mutation to EC50 for wild type HIV1 NL4-3; assay type: functional; procedure, shortened: as §2
[12] = test system: Human immunodeficiency virus 1; test: Resistance index, ratio of ID50 for reverse transcriptase Y181I mutant to IC50 for wild-type HIV1 reverse transcriptase; procedure, shortened: as §3
[13] = test system: Human immunodeficiency virus type 1 reverse transcriptase (Human immunodeficiency virus 1), Q72547 [L100I]
[14] = test system: Human immunodeficiency virus type 1 reverse transcriptase (Human immunodeficiency virus 1), Q72547 [K103N]
[15] = test system: Human immunodeficiency virus 1; test: Resistance index, ratio of EC50 for drug-resistant HIV1 isolate with reverse transcriptase K103N mutation to EC50 for wild type HIV1 NL4-3; assay type: functional; procedure, shortened: as §2
[16] = test system: Human immunodeficiency virus 1; test: Antiviral activity against HIV1 isolates with reverse transcriptase K103N mutation in human MT4 cells assessed as inhibition of virus-induced cytopathogenicity by MTT assay; assay type: functional, organism-based; conditions: Human immunodeficiency virus 1, MT4; procedure, shortened: as §1

Structure (SMILES) | CC50 [1] | selectivity ratio [2] | pEC50 [3] | pEC50 [4] | Ratio EC50 [5] | ID50 [6] | Ratio [7] | Ratio [8] | pEC50 [9] | ID50 [10] | Ratio EC50 [11] | Ratio [12] | ID50 [13] | ID50 [14] | Ratio EC50 [15] | pEC50 [16]
CCc1c(Cc2c(Cl)cccc2Cl)nc(SCC(=O)c2ccccc2)[nH]c1=O | > 52000 nM | > 7430 | 5.30 | 8.15 | 7 | 330 nM | 26 | 50 | 7.34 | 71 nM | 714 | 5 | 3540 nM | 1880 nM | 171 | 5.92
COc1ccc(CCSc2nc(Cc3c(Cl)cccc3Cl)c(C)c(=O)[nH]2)cc1 | > 57000 nM | > 407000 | – | > 9.85 | – | – | 123 | – | – | – | 49286 | 58 | – | – | 6214 | –
CC(C)c1c(Cc2c(F)cccc2Cl)nc(SCC(=O)c2ccccc2)[nH]c1=O | > 12000 nM | > 2400 | 5.11 | 8.30 | 42 | > 40000 nM | 4500 | 1300 | 6.68 | 1 nM | 1540 | – | 1300 nM | 4500 nM | 658 | 5.48
Cc1c(Cc2c(Cl)cccc2Cl)nc(SCC(=O)c2ccccc2)[nH]c1=O | > 60000 nM | > 1580 | 5.05 | 7.42 | 13 | 1380 nM | 53 | 34 | 6.32 | 230 nM | 232 | 6 | 7800 nM | 12000 nM | 100 | 5.42
COc1ccc(C(=O)CSc2nc(Cc3c(F)cccc3F)c(C(C)C)c(=O)[nH]2)cc1 | 33000 nM | 16500 | 4.83 | 8.70 | 33 | > 40000 nM | 1440 | – | 7.17 | 26 nM | 7350 | – | > 40000 nM | 37300 nM | 8750 | 4.76
CCc1c(Cc2c(Cl)cccc2Cl)nc(SCC(=O)c2ccc(F)cc2)[nH]c1=O | > 55000 nM | > 7860 | 4.44 | 8.15 | 70 | 240 nM | 43 | 43 | 6.31 | 42 nM | 5186 | 6 | 1820 nM | 1790 nM | 671 | 5.33
CCc1c(Cc2c(F)cccc2Cl)nc(SCC(=O)c2ccccc2)[nH]c1=O | > 12000 nM | > 1000 | 5.03 | 7.92 | 32 | > 40000 nM | – | 1210 | 6.41 | 8 nM | 782 | – | 9700 nM | > 40000 nM | 100 | 5.92
CC(C)c1c(Cc2c(Cl)cccc2Cl)nc(SCC(=O)c2ccccc2)[nH]c1=O | > 56000 nM | > 14000 | 5.26 | 8.40 | 27 | 16800 nM | 894 | 326 | 6.96 | 31 nM | 1375 | 542 | 10100 nM | 27700 nM | 1275 | 5.29
